Consider 16 compounds from PubChem BioAssay.

Calls of active or inactive are those of the source.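 Rule for the calls, unless noted: active = viability at or under a set limit in both replicates, limit being median viability minus 3 SD (cut at about 48% in these data, passing the limit was not always enough); inconclusive = at or under the limit in just one replicate; inactive = at or above the limit in both replicates.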

Test [1] can be described thus: SK-BR-3 cell growth inhibitors, pilot screen, 24 h, human (AID 572;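 active = viability at or below 10% of carrier control in both of two separate runs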;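 note: compound exposure lasted between 18 and 24 h rather than exactly 24 h; 100% = carrier-treated control wells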). Conditions: SK-BR-3 viability, CellTiter-Glo luminescence, at 10 µM, stronger effect = lower value.
A short description of test [2]: HUVEC growth inhibition – cell-based, human, primary screen (AID 575;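 active = viability at or below 30% in both replicate assays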;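 note: 100% = median of untreated cell wells with 0.1% DMSO on each plate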). Conditions: HUVEC proliferation, CellTiter-Glo luminescence, 72 h; at 10 µM; stronger effect = lower value. In outline:
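Assay system: Primary human umbilical vein endothelial cells | Quantity: 1250 cells per well | Medium: Supplemented EBM, 2% fetal bovine serum | Detection: CellTiter-Glo luminescence measuring cellular ATP | Read-out: % viability vs DMSO wells | Plate: Collagen-coated 384-well format | Times: 72 h exposure, 37 °C, 5% CO2, 30 min RT equilibration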

Test [3] in a line: growth inhibitors of H69AR lung tumor, primary screen, human, duplicate replicates (AID 580).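 Note: 100% = mean luminescence of untreated wells and 0% = no signal.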 Conditions: H69AR lung tumor cells viability, ATP luminescence, 72 h; at 10 µM; stronger effect = lower value.
The nature of test [4]: reversal of MRP1-mediated doxorubicin resistance, pilot screen, H69AR cells, doxorubicin co-treatment (AID 601;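 active = viability loss from added drug above about 55%, and viability with drug at most 40%, in both replicates, limit read from the data, passing the limit was not always enough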). Conditions: CellTiter-Glo, 72 h, at 10 µM; for differential viability (reversal): stronger effect = higher value.
Test [5] can be described thus: 384-well plate pilot, post-Golgi transport modulator project, inhibition of yeast transport mutant growth (AID 636; in the data active = inhibition above about 31%). Conditions: absorbance 615 nm, about 18 h, stronger effect = higher value.
Test [6] in a line: growth suppression of yeast trafficking mutant, preliminary HTS, modulators of trafficking downstream of Golgi apparatus project, 1536-format plate, OD 615 nm (AID 637; in the data active = inhibition above about 30%). Conditions: yeast transport mutant growth, absorbance 615 nm, 18 h; stronger effect = higher value.
The mark [7] stands for this setting: H69AR cells + 2 uM doxorubicin, measured here: viability with 2 uM doxorubicin, stronger effect = lower value.
[8] abbreviates: H69AR cells, compound alone cytotoxicity.

`O=C(COc1ccccc1Cl)NCCCN1CCOCC1`: the viability is 98% (inactive) in test [1]; 86.9% (inactive) in test [2]; 91.3% (inactive) in test [3]; 91.9% in test [4] (setting [7]); 91.3% in test [4] (setting [8]). Besides, in test [4] (H69AR cells + 2 uM doxorubicin), the differential viability (reversal) is -0.6% (inactive). The results for the inhibition in test [5] and in test [6] were 3.15% (inactive) and -2.74% (inactive), respectively.
Turning to `CCc1[nH]nc2c1C1(CCN(C(=O)OCc3ccccc3)CC1)C(C#N)=C(N)O2`, the viability in test [1] is 112% (inactive); in test [2], 85.6% (inactive); in test [3] it was 85.2% (inactive); in test [4] (setting [7]) it was 85.8%; in test [4] (setting [8]), 85.2%. Further, the differential viability (reversal) in test [4] (H69AR cells + 2 uM doxorubicin) was -0.55% (inactive). Also, the results for the inhibition in test [5] and in test [6] were -8.9% (inactive) and 2.1% (inactive), respectively.
Take `Cc1nc(NC(=O)c2ccccc2)sc1-c1csc(NCc2ccco2)n1`: the viability was 82% (inactive) in test [1]; 89% (inactive) in test [2]; 20.2% (active) in test [3]; 62.7% in test [4] (setting [7]); 20.2% in test [4] (setting [8]). In test [4] (H69AR cells + 2 uM doxorubicin), the differential viability (reversal) is -42.5% (inactive). In addition, the results for the inhibition in test [5] and in test [6] were 34.6% (active) and 9.27% (inactive), respectively.
For `Cc1cccc(NC(=O)c2ccc3ccccc3n2)n1`, the viability in test [1] was 91% (inactive); in test [2], 86.6% (inactive); in test [3], 76.3% (inactive); in test [4] (setting [7]) it was 94.3%; in test [4] (setting [8]) it was 76.3%. Also, the differential viability (reversal) in test [4] (H69AR cells + 2 uM doxorubicin) was -18.1% (inactive). Besides, the inhibition in test [5] was -0.13% (inactive); in test [6] it was -1.83% (inactive).
Consider `Cc1cc(C)c(NC(=O)CSc2nnc(-c3ccncc3)n2Cc2ccco2)c(C)c1`, for which the viability in test [1] was 91% (inactive); in test [2], 109% (inactive); in test [3], 97.4% (inactive); in test [4] (setting [7]) it was 94.2%; in test [4] (setting [8]), 97.4%. The differential viability (reversal) in test [4] (H69AR cells + 2 uM doxorubicin) was 3.25% (inactive). Also, the inhibition in test [5] was -2.7% (inactive); in test [6], -4.73% (inactive).
As for `O=C(NCc1ccco1)c1ccc2c(=O)n(CC3CCCO3)c(=S)[nH]c2c1` (stereo not drawn), the viability in test [1] is 94% (inactive); in test [2] it was 76% (inactive); in test [3], 94.4% (inactive); in test [4] (setting [7]), 86.9%; in test [4] (setting [8]), 94.4%. Moreover, the differential viability (reversal) in test [4] (H69AR cells + 2 uM doxorubicin) is 7.56% (inactive). In addition, the inhibition in test [5] is -2.73% (inactive); in test [6] it was -0.66% (inactive).
In the case of `COCc1[nH]nc2c1C(c1cc(OC)c(O)c(OC)c1)C(C#N)=C(N)O2` (stereo not drawn), the viability is 98% (inactive) in test [1]; 102% (inactive) in test [2]; 93% (inactive) in test [3]; 95% in test [4] (setting [7]); 93% in test [4] (setting [8]). Besides, the differential viability (reversal) in test [4] (H69AR cells + 2 uM doxorubicin) was -2% (inactive). Moreover, the inhibition was -10.3% (inactive) in test [5] and 4.03% (inactive) in test [6].
Take `O=C1CCCN1Cc1ncnn1-c1ccccc1`: the viability in test [1] was 89% (inactive); in test [2], 108% (inactive); in test [3], 112% (inactive); in test [4] (setting [7]), 97.1%; in test [4] (setting [8]) it was 112%. In test [4] (H69AR cells + 2 uM doxorubicin), the differential viability (reversal) was 14.7% (inactive). The inhibition is 0.27% (inactive) in test [5] and -6.55% (inactive) in test [6].
Turning to `Fc1ccccc1Cn1nnc2c(-n3ccnc3)ncnc21`, the viability is 115% (inactive) in test [1]; 99.9% (inactive) in test [2]; 92.3% (inactive) in test [3]; 77.1% in test [4] (setting [7]); 92.3% in test [4] (setting [8]). Further, in test [4] (H69AR cells + 2 uM doxorubicin), the differential viability (reversal) was 15.2% (inactive). Moreover, the inhibition in test [5] was -3.01% (inactive); in test [6] it was -3.71% (inactive).
`CCC1(C)Cc2c(sc3nc(SCC(=O)O)[nH]c(=O)c23)CO1` (stereo not drawn): the viability in test [1] is 111% (inactive); in test [2], 107% (inactive); in test [3], 94.1% (inactive); in test [4] (setting [7]) it was 79.6%; in test [4] (setting [8]) it was 94.1%. Besides, in test [4] (H69AR cells + 2 uM doxorubicin), the differential viability (reversal) is 14.5% (inactive). Besides, the inhibition in test [5] was -1.6% (inactive); in test [6], -10% (inactive).
Consider `Cc1ccc2nc(-c3ccc4c(c3)OCCO4)cc(C(=O)O)c2c1`, for which the viability is 89% (inactive) in test [1]; 104% (inactive) in test [2]; 101% (inactive) in test [3]; 95% in test [4] (setting [7]); 101% in test [4] (setting [8]). Moreover, the differential viability (reversal) in test [4] (H69AR cells + 2 uM doxorubicin) was 5.86% (inactive). Further, the inhibition in test [5] was -4.73% (inactive); in test [6], -6% (inactive).
As to `Cc1oc2c(c1C(=O)NCc1ccccc1)CCCC2`, the viability in test [1] was 81% (inactive); in test [2], 97% (inactive); in test [3], 107% (inactive); in test [4] (setting [7]), 99%; in test [4] (setting [8]), 107%. For the same compound, the differential viability (reversal) in test [4] (H69AR cells + 2 uM doxorubicin) was 8.32% (inactive). Also, the inhibition in test [5] is -4.93% (inactive); in test [6], -1.64% (inactive).
In the case of `COC(=O)c1ccc2c(=O)n(CC3CCCO3)c(=S)[nH]c2c1` (stereo not drawn), the viability in test [1] is 84% (inactive); in test [2], 106% (inactive); in test [3], 86.2% (inactive); in test [4] (setting [7]) it was 83.9%; in test [4] (setting [8]) it was 86.2%. In addition, the differential viability (reversal) in test [4] (H69AR cells + 2 uM doxorubicin) is 2.35% (inactive). For the same compound, the inhibition in test [5] is -8.36% (inactive); in test [6] it was 4.19% (inactive).
Take `COC(=O)CSc1ncccc1-c1nc2ccccc2[nH]1`: the viability in test [1] is 110% (inactive); in test [2], 96.9% (inactive); in test [3], 90.8% (inactive); in test [4] (setting [7]), 91.5%; in test [4] (setting [8]) it was 90.8%. In test [4] (H69AR cells + 2 uM doxorubicin), the differential viability (reversal) is -0.73% (inactive). Moreover, the inhibition is -2.33% (inactive) in test [5] and -5.48% (inactive) in test [6].
On to `CC1(C)S[C@@H]2[C@H](NC(=O)[C@H](N)c3ccccc3)C(=O)N2[C@H]1C(=O)O`, for which the viability in test [1] is 103% (inactive); in test [2], 93.8% (inactive); in test [3] it was 107% (inactive); in test [4] (setting [7]) it was 91.4%; in test [4] (setting [8]), 107%. Further, in test [4] (H69AR cells + 2 uM doxorubicin), the differential viability (reversal) was 15.6% (inactive). Also, the inhibition in test [5] is -5.32% (inactive); in test [6] it was 3.33% (inactive).
Take `CCOC(=O)c1c(C)[nH]c(C(=O)Cn2c(=O)c3c(ncn3CC)n(Cc3ccccc3)c2=O)c1C`: the viability was 89% (inactive) in test [1]; 98% (inactive) in test [2]; 85.2% (inactive) in test [3]; 90.1% in test [4] (setting [7]); 85.2% in test [4] (setting [8]). In addition, the differential viability (reversal) in test [4] (H69AR cells + 2 uM doxorubicin) was -4.88% (inactive). The inhibition in test [5] was -6.35% (inactive); in test [6] it was -2.73% (inactive).

As a reminder, the viability is a read-out of living cells in per cent, often relative to untreated cells. The inhibition is the change of the read-out against control, counted positive when it falls.
